pKd: −log10 of the molar value. Where no end group is shown, it is not given here. [ ]: non-standard residue; d: D form. Met(O) = CS(=O)CC[C@H](N)C(=O)O
Experiments:
[1] = biological target: human KCa1.1 channel (HSlo) (Homo sapiens, UniProt Q12791); experiment: Whole-cell patch clamp inhibition of cloned human KCa1.1; assay type: cell-based; details: read-out: inhibition of outward current
Summary of the method: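 Whole-cell clamp of HEK293 stably expressing N-terminal Flag-tagged human HSlo. Pipette: KCl/EGTA/Hepes-KOH pH 7.2, 0.5 μM free Ca2+. Bath: NaCl-based pH 7.4. Steps from −80 mV to +100 mV (+10 mV, 100 ms), 5 kHz filter, P/5 leak correction, paxilline-resistant current subtracted. Toxin (50 nM) gravity-perfused; −80→+50 mV pulses every 10 s tracked onset/washout. KI from one-site fit; Kd from kinetic ratio.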

[2] = Biological activity of deprotected IbTx-D19C; details: after selective thiol deprotection using AgBF4; methionine sulfoxide (Met^29)
KCa1.1 = KCa1.1 (UniProt Q12791); details: cited from earlier work
KCa1.1, sequence (Q12791 whole entry): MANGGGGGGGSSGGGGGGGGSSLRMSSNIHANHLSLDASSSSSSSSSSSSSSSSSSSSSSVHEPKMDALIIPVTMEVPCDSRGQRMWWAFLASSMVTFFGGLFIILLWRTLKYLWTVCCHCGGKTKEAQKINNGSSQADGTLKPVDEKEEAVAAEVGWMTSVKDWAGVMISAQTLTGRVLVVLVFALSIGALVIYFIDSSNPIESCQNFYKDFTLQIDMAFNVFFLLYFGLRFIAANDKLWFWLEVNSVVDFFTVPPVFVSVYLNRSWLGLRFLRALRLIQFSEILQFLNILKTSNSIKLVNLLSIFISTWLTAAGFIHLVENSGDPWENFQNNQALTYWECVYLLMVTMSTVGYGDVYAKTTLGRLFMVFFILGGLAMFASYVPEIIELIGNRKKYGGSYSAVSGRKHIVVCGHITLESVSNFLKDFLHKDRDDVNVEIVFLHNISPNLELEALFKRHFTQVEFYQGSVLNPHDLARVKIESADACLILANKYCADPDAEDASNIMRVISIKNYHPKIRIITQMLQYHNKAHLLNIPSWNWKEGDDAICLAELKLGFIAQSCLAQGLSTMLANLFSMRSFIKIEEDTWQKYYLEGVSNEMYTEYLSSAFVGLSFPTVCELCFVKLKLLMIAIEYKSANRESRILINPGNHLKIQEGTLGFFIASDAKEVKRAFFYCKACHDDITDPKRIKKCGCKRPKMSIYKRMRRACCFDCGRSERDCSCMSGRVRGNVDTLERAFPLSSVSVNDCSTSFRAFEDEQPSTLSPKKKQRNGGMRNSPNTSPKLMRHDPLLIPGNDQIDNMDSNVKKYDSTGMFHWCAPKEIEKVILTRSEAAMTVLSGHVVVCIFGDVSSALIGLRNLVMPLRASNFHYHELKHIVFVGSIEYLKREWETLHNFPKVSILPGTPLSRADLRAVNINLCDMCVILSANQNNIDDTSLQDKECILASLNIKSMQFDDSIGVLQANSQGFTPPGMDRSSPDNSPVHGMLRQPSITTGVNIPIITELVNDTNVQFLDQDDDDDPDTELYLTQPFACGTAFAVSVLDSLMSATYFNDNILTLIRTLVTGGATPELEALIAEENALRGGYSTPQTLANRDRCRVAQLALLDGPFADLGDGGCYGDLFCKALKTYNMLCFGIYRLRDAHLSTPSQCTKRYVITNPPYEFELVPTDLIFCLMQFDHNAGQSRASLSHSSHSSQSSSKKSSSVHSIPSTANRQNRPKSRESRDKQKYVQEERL

human KCa1.1 channel (HSlo), sequence (Q12791 whole entry, the tested form may be a part): as the sequence (Q12791 whole entry) above
iberiotoxin, sequence (P24663 whole entry): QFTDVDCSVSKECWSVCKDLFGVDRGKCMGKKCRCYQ

CC(C)(O)[C@H]1O[C@H]2CC[C@@]3(C)[C@@](O)(CC[C@H]4Cc5c([nH]c6ccccc56)[C@@]43C)C2=CC1=O [Paxilline]
inhibition at 1 µM [1]: > 95%

IbTx-D19C: biologically inactive form of IbTx-D19C from AgBF4 deprotection of IbTx-D19C-Acm (QFTDVDCSVSKECWSVCKCLFGVDRGKC[Met(O)]GKKCRCYQ; ends and bridges not checked; UniProt P24663 1-37, looked up, variant D19C)
biological activity [2]: biologically inactive

iberiotoxin (from UniProt P24663)
pKd (KCa1.1): > 9.00

Source: publication PMC2998342 (Peptides, 2009)
